Shown are actives, neighbours in structure and some others; about 2.2% of the full set was active somewhere.
FN deposition inh: inhibitors of fibronectin matrix deposition, primary screen, AH1F cells, Alexa488-fibronectin fluorescence, plate reader. inhibition, % at 12.6 µM. 350,000 compounds, 0.086% hits. AID 743247, 2014. AH1F fibroblasts, overnight;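 active = mean inhibition across replicates of 30% or more, regardless of how many single replicates reach that level; inconclusive = mean under 30% yet at least half of replicates reach 30%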;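 note: positive control wells lacked labelled fibronectin entirely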
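Material: AH1F fibroblast monolayer depositing Alexa488-labelled fibronectin into matrix / Amount: 10000 AH1F cells per well / Signal: fluorescence 485/525 nm / Medium: DMEM, 2% serum / Compound: single dose, pinned / Incubation: 1 h cell adhesion before compound, then overnight fibronectin incubation / Reagent: Alexa488-FN, 24 nM final / Read-out: inhibition of fibronectin deposition signal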
PvdQ inh: P. aeruginosa PvdQ acylase inhibitors, primary screen, biochemical, fluorescence, plate reader and imaging, single point; purified PvdQ acylase; 340,000 compounds, 0.063% hits; inhibition, % at 10 µM; AID 488965, 2010; PvdQ acylase [Pseudomonas aeruginosa LESB58]; in the data active = inhibition above about 30%, passing the limit was not always enough; inconclusive = no clear call, values can overlap the other calls;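 note: 0% = vehicle neutral wells and 100% = reference inhibitor wells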
HIV Env fusion: inhibitors of HIV-1 Env-driven cell-cell fusion, primary screen, HeLa-JRFL effector, CEM21 target cells, luciferase. inhibition, % at 12.3 µM. 360,000 compounds, 1.1% hits. AID 651610, 2012;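 active = mean replicate inhibition score of at least 50 and every replicate individually at or above 50; inconclusive = only one of the two criteria met; inactive = mean below 50 and not all replicates reaching 50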;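 note: 0% = plate neutral controls and 100% = maraviroc near 300 nM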
Ecoli rRNA inh: reduced GFP signal of wild-type E. coli, primary screen, bacterial rRNA inhibitor project, GFP/RFP fluorescence, OD600, single point; 350,000 compounds, 1.6% hits; E. coli WT GFP vs humanized-ribosome RFP mutants, 24 h; active compounds read low; DMSO median 0, no signal -100; AID 720706, 2013; GFP signal change (wild-type ribosome), % (test concentration not listed);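 active = significant combined selectivity score with lowered wild-type GFP, culture density cut under 30%, mutant RFP and density less affected; inactive = any of these conditions unmet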
PDI inh: inhibitors of human PDI, primary screen, biochemical, turbidity, single point, plate reader. Protein disulfide-isomerase (Homo sapiens), P07237. PDI insulin aggregation turbidity, A650, 90 min. inhibition, % at 10 µM. 350,000 compounds, 0.052% hits. AID 588391, 2011;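 active = mean inhibition across replicates of 30% or more, whatever share of single replicates reach that level; inconclusive = mean inhibition below 30% while every single replicate reaches 30%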
ERp5 block: inhibitors of ERp5-driven insulin aggregation, primary screen, biochemical, turbidity, absorbance 650 nm, single point; 90 min; 350,000 compounds, 0.05% hits; inhibition, % at 9.99 µM; Protein disulfide-isomerase A6 (Homo sapiens), Q15084;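 active = mean replicate inhibition above about 25%, with every replicate also reaching it, limit read from the data, passing the limit was not always enough; inconclusive = only one of those two criteria met; inactive = neither criterion met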
Target sequence (Q15084 whole entry, looked up): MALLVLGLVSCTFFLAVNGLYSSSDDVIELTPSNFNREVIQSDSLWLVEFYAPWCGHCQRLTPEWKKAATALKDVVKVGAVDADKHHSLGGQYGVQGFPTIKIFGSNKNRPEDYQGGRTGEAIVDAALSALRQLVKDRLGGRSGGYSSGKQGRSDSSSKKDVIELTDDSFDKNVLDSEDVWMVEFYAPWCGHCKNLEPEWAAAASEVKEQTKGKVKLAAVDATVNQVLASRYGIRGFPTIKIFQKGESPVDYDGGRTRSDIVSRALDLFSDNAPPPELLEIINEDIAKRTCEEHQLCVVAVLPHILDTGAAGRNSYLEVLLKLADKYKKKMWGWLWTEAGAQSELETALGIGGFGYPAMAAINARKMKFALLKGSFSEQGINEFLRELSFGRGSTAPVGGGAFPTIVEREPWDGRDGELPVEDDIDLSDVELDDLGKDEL
Numbers without * were called inactive; ? = inconclusive; nt = no result given; [ ] = remark or other dose.

SMILES	FN deposition inh	PvdQ inh	HIV Env fusion	Ecoli rRNA inh	PDI inh	ERp5 block
CCS(=O)(=O)N1CC2(CN(Cc3cccnc3)[C@H](CO)c3c2c2ccc(OC)cc2n3C)C1	nt	nt	nt	-2	nt	nt
CO[C@@H]1CN(C)C(=O)c2ccc(NS(=O)(=O)c3ccccc3)cc2OC[C@H](C)N(Cc2ccccn2)C[C@H]1C	-3	nt	nt	0	nt	nt
CC(NC(=O)c1ccccc1NC(=O)CN1CCc2ccccc2C1)c1ccccc1 (configuration not stated)	-7	-1	69*	-4	3	-1
Oc1ccc(N=Nc2c(O)ccc3ccccc23)cc1	nt	11	nt	-63	-6	-5
CCOC(=O)C1=C(C)Nc2nc3ccccc3n2C1c1ccncc1 (configuration not stated)	14*	-1	17	nt	-2	nt
Cc1cc(S(=O)(=O)Nc2ccc3ccccc3c2)c(C)s1	nt	-7	nt	-51*	0	4
Cc1cccc(-n2ncc3c2CCCC3NC(=O)c2ccncc2)c1C (configuration not stated)	1	nt	61*	3	4	3
COc1ccc(C(=O)Nc2ccc3nc(C)sc3c2)cc1OC	nt	-1	2	-20*	-3	2
C[C@H](CO)N1C[C@H](C)[C@H](CN(C)S(=O)(=O)c2ccccc2)OCc2cn(nn2)CCCC1=O	1	nt	nt	-1	nt	nt
O=S(=O)(NCC1CCCO1)c1ccc(Oc2ccccc2)cc1 (configuration not stated)	nt	-5	57*	nt	-3	nt
CCCN1C(=O)/C(=C/c2ccc3c(c2)OCO3)NC1=S	0	13	-2	-24*	-7	-7
CCN(CC)CC(=O)Nc1sc(C)cc1C(=O)c1ccc(C)cc1	-1	-7	17	-13	6	0
CCOC(=O)C1=C(C)N(C)C(=S)N(C)C1c1ccc(OC)cc1 (configuration not stated)	-3	-6	5	0	-1	-2
Cc1cc(Cl)c(S(=O)(=O)N2CCCCCC2)cc1OCC(=O)NC1CCCCC1	-4	3	51*	nt	-5	nt
Cc1ccc(C2(C)NC(=O)N(CCOc3ccccc3)C2=O)cc1 (configuration not stated)	nt	-5	nt	-33*	2	3
N#CC(c1ccc(Cl)nn1)c1c(F)cccc1Cl (configuration not stated)	0	66*	-3	16	11	-12
O=C(NNc1nc2cc3c(cc2s1)OCCO3)c1ccccc1	-10	-7	-13	-27*	-3	17
Cc1ccc(S(=O)(=O)N(CC(=O)NCCC2=CCCCC2)Cc2ccccc2)cc1	nt	-5	104*	nt	3	nt
C[C@H]1CN([C@@H](C)CO)C(=O)c2cccc(NC(=O)Nc3ccc(C(F)(F)F)cc3)c2O[C@H]1CN(C)Cc1ccc2c(c1)OCO2	-6	nt	nt	-42	nt	-12
O=c1c2ccccc2sn1-c1ccccc1F	-8	nt	20	12	4	5
O=C(/C=C/c1ccccc1Cl)c1ccccc(=O)c1O	nt	-3	nt	nt	-9	nt
CCCCC1(COC(=O)CCC(=O)O)C(=O)N(c2ccccc2)N(c2ccccc2)C1=O	-6	2	nt	-1	1	-12
Cc1ccc(C)c(CS(=O)(=O)c2cn(CC(=O)N3CCCCC3)c3ccccc23)c1	-6	-16	30	nt	7	nt
C[C@H]1CCCCO[C@@H](CN(C)C(=O)NC2CCCCC2)[C@@H](C)CN([C@@H](C)CO)C(=O)c2cc(NS(C)(=O)=O)ccc2O1	-6	nt	10[16.7 µM]	0	nt	nt
CCOC(=O)C1NN=C(C(=O)c2ccccc2)C1c1ccccc1 (configuration not stated)	-3	-10	nt	-15	-1	-2
SMILES	FN deposition inh	PvdQ inh	HIV Env fusion	Ecoli rRNA inh	PDI inh	ERp5 block
O=C(Cc1ccncc1)N[C@@H]1CC[C@@H](CCn2cc(-c3ccccc3F)nn2)O[C@@H]1CO	-1	nt	-9[16.7 µM]	3	nt	-2
COc1ccc(N(CC(=O)N2CCC(Cc3ccccc3)CC2)S(C)(=O)=O)cc1	11	16	-1	-21*	3	-3
CCN(CC)CCN(C(=O)c1ccc(Br)s1)c1nc2cc3c(cc2s1)OCO3	4	-4	3	3	-4	-7
CN=c1scc(-c2ccccc2F)n1/N=C/c1ccc(O)c(O)c1O	12	-13	-253	-10	-5	-2
CN(C)C(=O)c1ccc(NC(=O)COc2cccc(Oc3ccccc3)c2)cc1	8	-7	-1	-27*	-1	8
O=C(NCCO)c1cc2c([nH]c3ccccc32)c(-c2ccccc2)n1	nt	-13	34	-28*	-6	-1
C[C@@H]1CN([C@@H](C)CO)C(=O)c2cc(NC(=O)Nc3ccc4c(c3)OCO4)ccc2O[C@H]1CN(C)C(=O)Nc1ccc(C(F)(F)F)cc1	6	nt	1[16.7 µM]	-3	nt	3
CC1CCCN(C(=O)C(C)Sc2nc(-c3ccccc3)cc(C(F)(F)F)n2)C1 (configuration not stated)	7	-12	57*	nt	4	nt
CO[C@H]1CN(C)C(=O)c2cc(NC(C)=O)ccc2OC[C@@H](C)N(Cc2ccccc2C(=O)O)C[C@H]1C	6	nt	-2[16.7 µM]	3	nt	2
COc1cccc(/C=N/Nc2ccc(C(=O)O)cc2)c1O	0	3	86*	-8	0	3
COc1ccc(NCC(O)Cn2c(C)c(C)c3ccccc32)cc1 (configuration not stated)	10	-7	1	-40*	-4	-1
Cc1noc(C)c1NC(=O)Nc1ccc2c(c1)C(=O)N([C@@H](C)CO)C[C@H](C)[C@@H](CN(C)C(=O)Nc1cccc3ccccc13)O2	2	nt	nt	5	nt	4
CCOC(=O)CSc1nc(Cc2ccccc2)nc2ccccc12	-7	-2	56*	-39	6	-5
CN(C)CC(=O)N[C@@H]1CC[C@@H](CCNC(=O)Nc2ccc(F)cc2)O[C@@H]1CO	nt	nt	14[16.7 µM]	1	nt	-2
COc1ccc(NC(=O)Nc2ccc3c(c2)C(=O)N([C@@H](C)CO)C[C@H](C)[C@@H](CN(C)C(=O)Nc2ccc(F)cc2)OCCCC[C@H](C)O3)cc1	-7	nt	30[16.7 µM]	1	nt	4
Cc1ccc(OC(=O)CCC(=O)Oc2ccc(C)cc2C)c(C)c1	-13	-6	24	-6	-2	7
Cc1ccc2cc(C#N)c(NCCNC(=O)C3CCC3)nc2c1C	-20	-7	106*	nt	-9	nt
COc1ccc(Cl)cc1NC(=O)Nc1cccc([N+](=O)[O-])c1C	nt	-19	nt	-32*	4	4

High-throughput results as filed in PubChem.
